# Screening data: PubChem, The Scripps Research Institute Molecular Screening Center
# Compounds with a hit are over-represented: about 3.9% of the library has one in this group of screens.
# TAAR1 agonist: agonists of human TAAR1. Q96RJ0. CHO RD-HGA16 TAAR1, Fluo-8 calcium fluorescence; vehicle wells 0%, saturating PEA agonist 100%. activation, % at 3 µM. 360,000 compounds, 0.99% hits. AID 624467;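 active means activation above the mean activation of all test compounds in the run plus 3 SD, cut at about 38% in these data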
#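 test system = CHO RD-HGA16 cells carrying human TAAR1 plus Gα16 | schedule = 17-24 h seeding, 75 min 37 °C dye, 30 min RT | compound dosing = 3 µM single concentration | control set = DMSO and PEA EC100 | replicates = n 1 | signal = Fluo-8 fluorescence, 5 s baseline then 140 s kinetic read | measure = percent activation vs PEA EC100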
# M1 antag: antagonists of human M1 muscarinic receptor; P11229; CHO-K1 hM1, Fluo-8 calcium fluorescence, ACh EC80 antagonist; inhibition, % at 3 µM; 360,000 compounds, 1.3% hits;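 active means percent inhibition above its own plate's cutoff, namely the mean of that plate's compound wells plus 3 SD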;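 further: peak over basal fluorescence ratio during 140 s after agonist addition; 0% = ACh EC80 plus DMSO and 100% = DMSO alone without agonist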
# CHRM1 agonist: agonists of human M1 muscarinic receptor; CHO-K1 hM1, Fluo-8 calcium fluorescence, agonist mode; 0% DMSO, 100% acetylcholine EC100; activation, % at 3 µM; 360,000 compounds, 0.33% hits; AID 588814;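 active means activation above the run's mean compound activation plus 3 SD, cut at about 16% in these data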;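 further: peak over basal fluorescence ratio within a 140 s kinetic read after compound addition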
# M1 PAM: positive allosteric modulators of human M1 muscarinic receptor. P11229. CHO-K1 hM1, Fluo-8 calcium fluorescence, ACh EC20; 0% = ACh EC20, 100% = maximal ACh. activation, % at 3 µM. 360,000 compounds, 0.088% hits. AID 588819; in the data active means activation above about 19%, passing the limit was not always enough
# m5-HT2A agonist: mouse HTR2A agonism via beta-arrestin recruitment | activation, % at 7.6 µM | 360,000 compounds, 0.66% hits | AID 624169 | CHO-K1 mHTR2A beta-arrestin complementation, luminescence; percent of 30 µM serotonin response;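 active means activation above a run cutoff, the mean activation of all tested compounds plus 3 SD, cut at about 14% in these data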;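 further: 0% = plate median of compound wells and 100% = 30 µM serotonin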
# Target sequence (P35363 whole entry, looked up): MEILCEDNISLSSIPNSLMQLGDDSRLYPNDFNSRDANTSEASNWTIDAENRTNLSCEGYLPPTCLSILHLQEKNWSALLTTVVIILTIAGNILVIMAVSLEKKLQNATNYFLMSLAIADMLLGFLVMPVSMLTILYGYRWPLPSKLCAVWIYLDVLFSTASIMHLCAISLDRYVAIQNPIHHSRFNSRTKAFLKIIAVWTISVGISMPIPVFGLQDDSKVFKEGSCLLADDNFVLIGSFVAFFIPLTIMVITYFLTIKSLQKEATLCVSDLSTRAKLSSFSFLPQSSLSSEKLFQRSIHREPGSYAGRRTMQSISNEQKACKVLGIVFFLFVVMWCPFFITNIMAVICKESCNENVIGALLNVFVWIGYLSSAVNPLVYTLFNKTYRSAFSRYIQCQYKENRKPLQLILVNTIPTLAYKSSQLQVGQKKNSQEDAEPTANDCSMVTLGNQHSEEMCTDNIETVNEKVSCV
# TAAR1 antagonist: human TAAR1 antagonism; Q96RJ0; CHO RD-HGA16 TAAR1, Fluo-8 calcium fluorescence, antagonist; inhibition, % at 3 µM; 360,000 compounds, 1.5% hits;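 active means inhibition above a per-plate cutoff, the mean inhibition of test compounds on that plate plus 3 SD, cut at about 49% in these data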;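 further: 0% = DMSO plus EC80 beta-PEA response and 100% = DMSO alone without agonist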
#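 Test system: hTAAR1-expressing CHO RD-HGA16 cells, Gα16-coupled; Probe or stimulus: EC80 β-phenethylamine stimulus; Compound dosing: single nominal final test compound concentration of 3 µM; Timing: 140 s kinetic read after compound, 140 s after agonist; Signal: Fluo-8 calcium-sensitive fluorescence; Measure: % inhibition of agonist calcium response; Controls: DMSO and EC80 PEA controls.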
# Starred values were filed as active, the others as inactive; nt = no result shown.
SMILES,TAAR1 agonist,M1 antag,CHRM1 agonist,M1 PAM,m5-HT2A agonist,TAAR1 antagonist
CCCC12CN3CC(CCC)(CN(C1)C3c1ccccn1)C2=O (configuration not stated),4,-4,-6,2,2,12
COC(=O)C1=C(c2ccccc2)C[C@@H]2CC[C@H]1N2C,4,60*,-8,-31,-3,10
[O-]c1ccccc1-[n+]1c(-c2ccccc2)cc(-c2ccccc2)cc1-c1ccccc1,3,23,-13,-23,-4,29
Clc1cccc(CN2CCCCC2c2cccnc2)c1 (configuration not stated),19,-9,-11,8,2,-25
COC(=O)C1=C(c2ccc(S(C)(=O)=O)cc2)C[C@@H]2CC[C@H]1N2C,20,8,-8,-2,3,-6
Cn1c(=O)n(CC(=O)N2CCC3(CC2)OCCO3)c(=O)c2ccccc21,2,-64,3,25*,-1,7
O=C(NCCN1CCC2(CC1)C(=O)NCN2c1ccccc1)c1cccs1,17,nt,nt,nt,nt,6
O=C(Cc1ccccc1)OCCN1CCCCC1,11,34*,-6,-20,5,18
CCCCCCCCCCOC(=O)CCN1CC1,nt,-1,-2,-5,1,nt
C[N+]12CCC(CC1)C(=C(c1ccccc1)c1ccccc1)C2,4,98*,-7,-25,-1,-14
CNCC(O)c1cccc(OC(=O)c2ccccc2C)c1 (configuration not stated),12,-5,-3,1,-2,-4
CCn1c(=O)cc(SCC(=O)N2CCC3(CC2)OCCO3)c2ccccc21,3,-2,-3,1,2,17
O=S1(=O)NCC2(CC2)CN1Cc1ccccc1,2,nt,nt,nt,-1,-10
CCOC(=O)C1(CCOc2ccccc2)CCN(C(C)CSC)CC1 (configuration not stated),4,3,-9,-10,-3,-6
CSc1ccc(C(=O)C2CCCN(Cc3cccnc3)C2)cc1 (configuration not stated),6,34*,-13,-33,-6,-3
CC(C)CNC(=O)c1c(N)n(Cc2ccc3c(c2)OCO3)c2nc3ccccc3nc12,3,41*,-3,-16,-6,-4
c1ccc(C(OCCN2CCN(c3ncccn3)CC2)c2ccccc2)cc1,5,48*,-6,-27,-11,-51
CC(C)OC(=O)C1C(c2ccc(I)cc2)CC2CCC1N2C (configuration not stated),2,nt,nt,nt,nt,-13
COC(=O)C1=C(c2cc3ccccc3o2)C[C@@H]2CC[C@H]1N2C(=O)NCCNC(C)=O,3,33*,-12,-24,-4,3
O=C(Nc1cccc(C(F)(F)F)c1)OC1CN2CCC1CC2 (configuration not stated),2,102*,-11,-32,-9,-7
Cc1ccccc1-[n+]1c(-c2ccccc2)cc(-c2ccccc2)cc1-c1ccccc1,9,65*,-8,-28,0,38
CC1CN1c1cc2c(c3c1ccn3C)C1CCC2C1 (configuration not stated),0,-47,0,26*,7,-9
CN1CCN(CCOC2c3ccccc3CSc3ccc(Cl)cc32)CC1 (configuration not stated),8,99*,-7,-23,-8,-20
CC(C)c1ccc(-n2c(O)c(C=NC(CCS(C)=O)C(=O)O)c(=O)[nH]c2=S)cc1 (configuration not stated),1,-3,-3,3,1,-34
ClC1=C(Cl)C2(Cl)C3C(Cl)C=CC3C1(Cl)C2(Cl)Cl (configuration not stated),2,-10,-2,8,-3,-17
SMILES,TAAR1 agonist,M1 antag,CHRM1 agonist,M1 PAM,m5-HT2A agonist,TAAR1 antagonist
CC1CC(C)CN(CC(=O)c2ccc(OC(F)F)cc2)C1 (configuration not stated),42*,3,-8,3,3,-31
COC(=O)C1=C(c2ccc(OC(F)(F)F)cc2)C[C@@H]2CC[C@H]1N2C(=O)NCc1ccco1,-2,nt,nt,nt,nt,-8
N#CCP(=S)(c1ccccc1)c1ccccc1,-1,-4,-10,2,-3,-23
CCn1ccnc1CN1CCCC(C(=O)c2cccc(C(F)(F)F)c2)C1 (configuration not stated),4,78*,-10,-27,10,-18
CN1OCC2Cn3c(nc4ccccc43)C21 (configuration not stated),14,-13,5,27*,-5,8
O=C(O)C(Cc1cnc[nH]1)NS(=O)(=O)c1ccc(Cl)cc1 (configuration not stated),12,-1,-4,7,2,-7
CCC(CO)(C(=O)OC1CC2CCC(C1)N2C)c1ccccc1 (configuration not stated),5,101*,-10,-28,-6,3
Cc1ccccc1C(=O)NCCN1CCC2(CC1)C(=O)NCN2c1ccccc1,2,nt,nt,nt,nt,-28
COC(=O)C1=C(c2ccc(Cl)c(C(F)(F)F)c2)C[C@@H]2CC[C@H]1N2C,9,32*,-8,-30,1,7
COc1cc(C2c3cc4c(c(O)c3CC3COC(=O)C32)OCO4)cc(OC)c1OC (configuration not stated),15,10,2,-15,-5,50*
CC(C)C[C@H]1COc2cc(N3CCN(C)CC3)ccc2S(=O)(=O)N1,1,nt,nt,nt,2,-19
CC1(C)CCCN1CCC(C(N)=O)(c1ccccc1)c1ccccc1,1,99*,-8,-29,-2,-10
c1ccc(-c2ccc(CN3Cc4ccccc4-n4nncc4C3)cc2)cc1,0,36*,-2,-19,-2,31
O=S(=O)(c1ccc(Cl)cc1)N1CN2CCN(C2)C1,12,-11,-1,10,-3,0
CCOC(=O)C1(CCOc2ccccc2)CCN(C2Cc3ccccc3C2)CC1,5,46*,-5,-22,-6,-4
CN(C)c1ccc(/C=C/[N+](=O)[O-])cc1,40*,41*,11,4,-3,2
O=P(Nc1ccccc1)(Nc1ccccc1)Oc1ccccc1,15,2,-4,-3,7,41
